Measured values: ChEMBL document CHEMBL5321232, “Synthesis and biological evaluation of dual MDM2/XIAP inhibitors based on the tetrahydroquinoline scaffold” (Eur J Med Chem, 2023)
Calls of active or inactive are those of the source.

How the values were obtained:
A-375 [1] = assay: Inhibition of colony formation in human A-375 cells assessed as reduction in number of clonogenic cells at 1 to 10 uM incubated for 10 days and subsequent media replacement with compound for every 3 days by crystal violet staining based microscopic analysis; assay type: functional, cell-based; conditions: dose 1-10 µM, time 10.0 day
Procedure, shortened: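 A375 cells in log phase were seeded at 250 per well and incubated 48 h. They were then treated with 1, 5 or 10 μM for 10 days, with medium ± compound changed every 3 days. Colonies were methanol-fixed, stained with 0.5% crystal violet and counted by microscopy. Colony area expressed versus vehicle (100%) as mean ± SEM of three biological replicates.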

MDA-MB-231 = assay: Antiproliferative activity against human MDA-MB-231 cells assessed as inhibition of cell growth incubated for 72 hrs by MTS assay; assay type: functional, cell-based; conditions: MDA-MB-231, 72 h
Procedure, shortened: (§1)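 Cells seeded at 3,000–8,000 per well according to growth rate and incubated overnight. They were then exposed to compounds over 3 nM–100 μM for 72 h, four replicates per concentration. MTS added, 1.5 h in the dark at 37 °C, absorbance read at 490 nm. IC50 normalized to untreated cells and fitted by nonlinear regression.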

CWR22R [2] = assay: Antitumor activity against human 22Rv1 cells xenografted in NOD SCID mouse assessed as disruption of tumor vasculature at 60 mg/kg, ip administered for 10 days by immunostaining analysis; assay type: functional, organism-based; conditions: time 10.0 day
Procedure, shortened: (§2)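 Tumors came from 22Rv1 xenografts in male NSG mice dosed i.p. daily for 10 days. Cryosections (10 μm) were fixed in 4% PFA and permeabilized with 0.25% Triton X-100, then blocked with 10% goat serum. Primary antibodies (1:200) against MDM2, cleaved caspase-3, cleaved PARP or CD31 were applied overnight at 4 °C, followed by fluorescent secondaries (1:1,000, 2 h) and a DAPI counterstain. Fluorescence intensity quantified as mean ± SEM.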

CWR22R [3] = assay: Inhibition of colony formation in human 22Rv1 cells assessed as reduction in number of clonogenic cells incubated for 14 days and subsequent media replacement with compound for every 3 days by crystal violet staining based microscopic analysis; assay type: functional, cell-based; conditions: dose 1-10 µM, time 14.0 day
Procedure, shortened: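 22Rv1 cells in log phase were seeded at 2,000 per well and incubated 72 h. They were then treated with 1, 5 or 10 μM for 14 days, with medium ± compound renewed every 3 days. Colonies were fixed in cold methanol, stained with 0.5% crystal violet and counted microscopically. Run in triplicate; area expressed relative to vehicle (100%) as mean ± SEM of three biological replicates.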

CWR22R [4] = assay: Antiproliferative activity against human 22Rv1 cells assessed as inhibition of cell growth incubated for 72 hrs by MTS assay; assay type: functional, cell-based; conditions: 22Rv1, 72 h; procedure, shortened: as §1
[5] = molecular target: E3 ubiquitin-protein ligase XIAP (Homo sapiens) (UniProt P98170); assay: Inhibition of XIAP in human EU-1 cells assessed as increase in caspase3 at 1 uM incubated upto 24 hrs by Western blot analysis; assay type: cell-based
Procedure, shortened: (§3)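 EU-1 cells were treated at the doses and times indicated; for caspase-3, caspase-9 and PARP, 1 μM over a time course. Cells were lysed for 30 min in NaCl/Tris pH 8.0/EDTA/NP-40 buffer with protease inhibitors. Equal protein was run on SDS-PAGE and transferred to nitrocellulose. Membranes were blocked in milk, incubated with primary antibodies for 3 h at room temperature and HRP secondary for 1 h, then developed by ECL.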

EU-1 [6] = assay: Downregulation of MDM2 expression in human EU-1 cells incubated for 8 hrs by Western blot analysis; assay type: functional, cell-based; conditions: dose <= 1.0 µM; procedure, shortened: as §3
CWR22R [7] = assay: Antitumor activity against human 22Rv1 cells xenografted in NOD SCID mouse at 60 mg/kg, ip administered for 10 days and measured every 3 days; assay type: functional, organism-based; conditions: time 10.0 day
Procedure, shortened: (§4)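 Male humanized NSG mice, 8–9 weeks old, were injected s.c. in the right dorsal flank with 2 million 22Rv1 cells in medium/Matrigel 1:1. After ~14 days (mean tumor ~100 mm3), mice were randomized, n=5/group. Dosing was 60 mg/kg i.p. daily for 10 days in 5% DMSO/65% PEG400/30% saline, or vehicle alone. Caliper volume (a×b2×0.5) and body weight were recorded every 3 days.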

[8] = Antiproliferative activity against human EU-1 cells assessed as inhibition of cell growth incubated for 44 hrs by WST assay; assay type: functional, cell-based; conditions: EU-1, 44 h
Procedure, shortened: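 Pediatric ALL-derived EU-1 cells grown in RPMI 1640 with 10% FBS, 2 mmol/L L-glutamine and penicillin/streptomycin at 37 °C, 5% CO2. Compounds given at graded concentrations for 44 h. WST (25 μg/well) then added for a further 4 h. OD read at 450 nm against a 620 nm reference, with cell-free wells for background.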

[9] = Toxicity in NOD SCID mouse assessed as body weight loss at 60 mg/kg, ip administered for 10 days and measured every 3 days; assay type: organism-based; conditions: in vivo, 240 h, time 10 day; procedure, shortened: as §4
CWR22R [10] = assay: Antitumor activity against human 22Rv1 cells xenografted in NOD SCID mouse assessed as decrease in MDM2 expression at 60 mg/kg, ip administered for 10 days by immunostaining analysis; assay type: functional, organism-based; conditions: time 10.0 day; procedure, shortened: as §2
CWR22R [11] = assay: Antitumor activity against human 22Rv1 cells xenografted in NOD SCID mouse assessed as increase in cleaved caspase3 expression at 60 mg/kg, ip administered for 10 days by immunostaining analysis; assay type: functional, organism-based; conditions: time 10.0 day; procedure, shortened: as §2
[12] = molecular target: E3 ubiquitin-protein ligase Mdm2 (Homo sapiens) (UniProt Q00987); assay: Inhibition of MDM2 in human A-375 cells assessed as increase in PARP expression upto 10 uM incubated at 24 hrs by Western blot analysis; assay type: cell-based
Procedure, shortened: (§5)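 22Rv1 or A375 cells grown to 80% confluence were exposed for 24 h to 1, 5 or 10 μM compound in DMEM. AMG-232 control ran at 100 nM–1 μM. Cells were lysed in RIPA with protease/phosphatase inhibitors, and 30 μg protein was run on SDS-PAGE/PVDF. Membranes were blocked in 5% milk and probed overnight at 4 °C for p53, c-PARP, MDM2 and GAPDH. Bands detected by HRP/ECL.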

[13] = molecular target: E3 ubiquitin-protein ligase Mdm2 (Homo sapiens) (UniProt Q00987); assay: Inhibition of MDM2 in human EU-1 cells assessed as increase in p21 expression upto 1 uM incubated at 8 hrs by Western blot analysis; assay type: cell-based; procedure, shortened: as §3
CWR22R [14] = assay: Antitumor activity against human 22Rv1 cells xenografted in NOD SCID mouse assessed as inhibition of tumor growth at 60 mg/kg, ip administered for 10 days and measured every 3 days; assay type: functional, organism-based; conditions: time 10.0 day; procedure, shortened: as §4
[15] = molecular target: E3 ubiquitin-protein ligase Mdm2 (Homo sapiens) (UniProt Q00987); assay: Inhibition of MDM2 in human A-375 cells assessed as increase in p53 expression upto 10 uM incubated at 24 hrs by Western blot analysis; assay type: cell-based
Procedure, shortened: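 22Rv1 or A375 cells grown to 80% confluence were exposed for 24 h to 1, 5 or 10 μM compound in DMEM. Cells were lysed in RIPA with protease/phosphatase inhibitors, and 30 μg protein was run on SDS-PAGE/PVDF. Membranes were blocked in 5% milk and probed overnight at 4 °C for p53, c-PARP, MDM2 and GAPDH. Bands detected by HRP/ECL.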

[16] = molecular target: E3 ubiquitin-protein ligase Mdm2 (Homo sapiens) (UniProt Q00987); assay: Inhibition of MDM2 in human 22Rv1 cells assessed as increase in PARP expression upto 10 uM incubated at 24 hrs by Western blot analysis; assay type: cell-based; procedure, shortened: as §5
[17] = molecular target: E3 ubiquitin-protein ligase Mdm2 (Homo sapiens) (UniProt Q00987); assay: Inhibition of MDM2 in human EU-1 cells assessed as increase in p53 expression upto 1 uM incubated at 8 hrs by Western blot analysis; assay type: cell-based; procedure, shortened: as §3
[18] = molecular target: E3 ubiquitin-protein ligase XIAP (Homo sapiens) (UniProt P98170); assay: Inhibition of XIAP in human EU-1 cells assessed as increase in PARP at 1 uM incubated upto 24 hrs by Western blot analysis; assay type: cell-based; procedure, shortened: as §3
CWR22R [19] = assay: Antitumor activity against human 22Rv1 cells xenografted in NOD SCID mouse assessed as increase in cleaved PARP expression at 60 mg/kg, ip administered for 10 days by immunostaining analysis; assay type: functional, organism-based; conditions: time 10.0 day; procedure, shortened: as §2
[20] = molecular target: E3 ubiquitin-protein ligase XIAP (Homo sapiens) (UniProt P98170); assay: Inhibition of XIAP in human EU-1 cells assessed as increase in caspase-9 at 1 uM incubated upto 24 hrs by Western blot analysis; assay type: cell-based; procedure, shortened: as §3
[21] = molecular target: E3 ubiquitin-protein ligase Mdm2 (Homo sapiens) (UniProt Q00987); assay: Inhibition of MDM2 in human EU-1 cells assessed as increase in PUMA expression upto 1 uM incubated at 8 hrs by Western blot analysis; assay type: cell-based; procedure, shortened: as §3
[22] = molecular target: E3 ubiquitin-protein ligase Mdm2 (Homo sapiens) (UniProt Q00987); assay: Inhibition of MDM2 in human 22Rv1 cells assessed as increase in p53 expression upto 10 uM incubated at 24 hrs by Western blot analysis; assay type: cell-based; procedure, shortened: as §5
EU-1 [23] = assay: Downregulation of MDM2 expression in human EU-1 cells upto 1 uM by Western blot analysis; assay type: functional, cell-based; conditions: time 8.0 hrs, TDE = time-dependent effect; procedure, shortened: as §3
A-375 [24] = assay: Antiproliferative activity against human A-375 cells assessed as inhibition of cell growth incubated for 72 hrs by MTS assay; conditions: A-375, 72 h

Sequence of E3 ubiquitin-protein ligase XIAP (Homo sapiens) (P98170 whole entry): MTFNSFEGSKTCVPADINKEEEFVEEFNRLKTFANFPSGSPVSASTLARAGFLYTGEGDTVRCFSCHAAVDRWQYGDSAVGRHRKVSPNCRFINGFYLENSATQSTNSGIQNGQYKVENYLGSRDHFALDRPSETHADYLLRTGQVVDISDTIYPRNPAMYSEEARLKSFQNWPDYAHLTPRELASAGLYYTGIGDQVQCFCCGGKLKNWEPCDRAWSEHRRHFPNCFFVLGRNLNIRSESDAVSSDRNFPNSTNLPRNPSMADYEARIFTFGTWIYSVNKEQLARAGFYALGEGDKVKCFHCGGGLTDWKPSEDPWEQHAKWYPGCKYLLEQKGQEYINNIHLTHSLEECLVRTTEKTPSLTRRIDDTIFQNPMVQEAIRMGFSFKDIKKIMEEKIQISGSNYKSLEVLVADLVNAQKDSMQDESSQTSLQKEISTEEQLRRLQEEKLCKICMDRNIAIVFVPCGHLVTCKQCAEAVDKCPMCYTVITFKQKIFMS
Sequence of E3 ubiquitin-protein ligase Mdm2 (Homo sapiens) (Q00987 whole entry, looked up): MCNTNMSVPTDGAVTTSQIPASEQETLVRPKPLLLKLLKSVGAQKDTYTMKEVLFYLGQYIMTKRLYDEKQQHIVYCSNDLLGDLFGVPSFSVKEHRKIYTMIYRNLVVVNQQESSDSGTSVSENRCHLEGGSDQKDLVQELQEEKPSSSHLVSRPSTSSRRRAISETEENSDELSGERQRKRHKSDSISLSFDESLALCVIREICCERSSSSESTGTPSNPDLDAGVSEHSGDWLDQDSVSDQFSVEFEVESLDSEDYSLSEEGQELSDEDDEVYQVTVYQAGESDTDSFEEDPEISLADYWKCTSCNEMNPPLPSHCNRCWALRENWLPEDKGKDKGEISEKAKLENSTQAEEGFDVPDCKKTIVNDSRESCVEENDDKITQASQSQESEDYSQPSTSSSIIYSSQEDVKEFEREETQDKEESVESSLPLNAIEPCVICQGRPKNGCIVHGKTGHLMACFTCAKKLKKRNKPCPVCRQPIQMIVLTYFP

CC(=O)c1cccc(NS(=O)(=O)c2ccc3c(c2)C2OCCC2C(c2ccc(C(=O)C(C)C)cc2)N3)c1 (stereo not given)
200 nM: IC50 [8]
1000 nM: IC50 (A-375 [24])
Non-Toxic: Activity [9]
active: inhibition (A-375 [1]) | Activity (CWR22R [2]) | inhibition (CWR22R [3]) Dose-Dependent Effect | inhibition [5] | Activity (EU-1 [6]) Dose-Dependent Effect | Activity (CWR22R [7]) | Activity (CWR22R [10]) | Activity (CWR22R [11]) | inhibition [12] | inhibition [13] | Activity (CWR22R [14]) | inhibition [15] | inhibition [16] | inhibition [17] | inhibition [18] | Activity (CWR22R [19]) | inhibition [20] | inhibition [21] | inhibition [22] | Activity (EU-1 [23]) Tde
5300 nM: IC50 (CWR22R [4])
1500 nM: IC50 (MDA-MB-231)
